Laboratory results: ChEMBL document CHEMBL1212879, “Synthesis and T-type calcium channel blocking activity of novel diphenylpiperazine compounds, and evaluation of in vivo analgesic activity” (Bioorg Med Chem, 2010)
Calls of active or inactive are those of the source.

Assays:
[1] = biological target: Voltage-dependent N-type calcium channel subunit alpha-1B (Homo sapiens) (UniProt Q00975); test: Inhibition of N-type Alpha-1B channel expressed in HEK293 cells by whole-cell patch-clamp method; format: cell-based; design: concentration or dose not given beside the values; conditions: concentration not given here
Chain of Voltage-dependent N-type calcium channel subunit alpha-1B (Homo sapiens) (Q00975 whole entry, looked up): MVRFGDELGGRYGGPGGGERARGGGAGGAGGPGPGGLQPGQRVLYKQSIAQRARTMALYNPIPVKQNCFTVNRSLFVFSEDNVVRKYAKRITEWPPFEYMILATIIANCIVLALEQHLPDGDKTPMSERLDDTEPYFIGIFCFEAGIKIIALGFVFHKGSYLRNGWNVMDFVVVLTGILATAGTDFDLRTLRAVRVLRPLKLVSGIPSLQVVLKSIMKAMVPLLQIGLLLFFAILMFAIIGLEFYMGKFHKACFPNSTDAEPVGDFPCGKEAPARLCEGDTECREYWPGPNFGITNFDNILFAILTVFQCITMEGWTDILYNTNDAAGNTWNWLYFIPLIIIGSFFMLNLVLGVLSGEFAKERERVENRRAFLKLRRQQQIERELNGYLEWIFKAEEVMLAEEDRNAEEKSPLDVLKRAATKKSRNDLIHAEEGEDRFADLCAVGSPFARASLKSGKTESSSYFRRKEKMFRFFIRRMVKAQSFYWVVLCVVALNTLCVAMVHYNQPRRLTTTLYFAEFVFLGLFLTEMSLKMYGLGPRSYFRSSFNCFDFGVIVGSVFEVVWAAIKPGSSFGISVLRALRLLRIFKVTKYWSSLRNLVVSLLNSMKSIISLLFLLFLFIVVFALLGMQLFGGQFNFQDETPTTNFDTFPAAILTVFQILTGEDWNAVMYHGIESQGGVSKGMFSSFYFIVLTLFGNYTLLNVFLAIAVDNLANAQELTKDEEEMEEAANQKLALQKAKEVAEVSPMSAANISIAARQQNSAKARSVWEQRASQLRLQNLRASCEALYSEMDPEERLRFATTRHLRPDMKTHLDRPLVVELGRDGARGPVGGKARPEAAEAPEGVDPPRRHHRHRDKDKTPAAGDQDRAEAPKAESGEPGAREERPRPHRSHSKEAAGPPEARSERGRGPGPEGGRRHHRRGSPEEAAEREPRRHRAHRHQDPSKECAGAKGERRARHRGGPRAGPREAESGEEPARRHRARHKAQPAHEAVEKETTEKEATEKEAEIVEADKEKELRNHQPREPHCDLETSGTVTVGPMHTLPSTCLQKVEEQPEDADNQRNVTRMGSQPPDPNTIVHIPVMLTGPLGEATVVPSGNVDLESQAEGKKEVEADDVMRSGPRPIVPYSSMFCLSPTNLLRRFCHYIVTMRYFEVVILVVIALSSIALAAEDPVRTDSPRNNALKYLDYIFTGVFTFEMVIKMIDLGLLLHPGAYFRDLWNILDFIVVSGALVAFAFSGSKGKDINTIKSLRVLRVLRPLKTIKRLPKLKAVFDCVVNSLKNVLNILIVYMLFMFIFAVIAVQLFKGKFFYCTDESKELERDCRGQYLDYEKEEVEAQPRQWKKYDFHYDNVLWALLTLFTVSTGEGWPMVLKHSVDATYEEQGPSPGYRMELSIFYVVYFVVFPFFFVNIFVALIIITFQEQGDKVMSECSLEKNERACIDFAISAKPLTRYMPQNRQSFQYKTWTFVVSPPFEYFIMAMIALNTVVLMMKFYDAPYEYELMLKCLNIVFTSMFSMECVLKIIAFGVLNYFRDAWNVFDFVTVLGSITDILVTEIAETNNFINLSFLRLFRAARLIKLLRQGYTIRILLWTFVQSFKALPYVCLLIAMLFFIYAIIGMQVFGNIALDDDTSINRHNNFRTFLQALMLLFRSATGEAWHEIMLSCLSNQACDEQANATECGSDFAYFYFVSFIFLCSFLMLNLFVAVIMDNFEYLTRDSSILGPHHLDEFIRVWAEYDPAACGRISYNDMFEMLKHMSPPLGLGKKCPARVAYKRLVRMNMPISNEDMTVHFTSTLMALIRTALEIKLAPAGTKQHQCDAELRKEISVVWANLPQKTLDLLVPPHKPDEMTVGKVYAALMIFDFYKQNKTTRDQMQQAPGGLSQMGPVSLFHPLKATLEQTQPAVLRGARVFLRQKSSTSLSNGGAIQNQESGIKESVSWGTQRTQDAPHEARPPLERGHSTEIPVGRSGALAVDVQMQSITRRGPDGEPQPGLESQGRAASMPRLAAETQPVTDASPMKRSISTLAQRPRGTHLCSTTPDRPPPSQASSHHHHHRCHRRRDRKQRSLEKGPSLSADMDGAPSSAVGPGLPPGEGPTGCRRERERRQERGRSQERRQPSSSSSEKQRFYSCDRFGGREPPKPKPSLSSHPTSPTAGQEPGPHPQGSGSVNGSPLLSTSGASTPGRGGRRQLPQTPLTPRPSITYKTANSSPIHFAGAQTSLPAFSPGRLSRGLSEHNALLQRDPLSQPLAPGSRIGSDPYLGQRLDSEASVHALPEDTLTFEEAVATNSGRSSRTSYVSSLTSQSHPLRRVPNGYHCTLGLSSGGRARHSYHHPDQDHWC

[2] = biological target: T1, Voltage-dependent T-type calcium channel subunit alpha-1G (Homo sapiens, UniProt O43497); test: Inhibition of T-type alpha1G channel expressed in HEK293 cells by whole-cell patch-clamp method; format: cell-based
T1 sequence (O43497 whole entry): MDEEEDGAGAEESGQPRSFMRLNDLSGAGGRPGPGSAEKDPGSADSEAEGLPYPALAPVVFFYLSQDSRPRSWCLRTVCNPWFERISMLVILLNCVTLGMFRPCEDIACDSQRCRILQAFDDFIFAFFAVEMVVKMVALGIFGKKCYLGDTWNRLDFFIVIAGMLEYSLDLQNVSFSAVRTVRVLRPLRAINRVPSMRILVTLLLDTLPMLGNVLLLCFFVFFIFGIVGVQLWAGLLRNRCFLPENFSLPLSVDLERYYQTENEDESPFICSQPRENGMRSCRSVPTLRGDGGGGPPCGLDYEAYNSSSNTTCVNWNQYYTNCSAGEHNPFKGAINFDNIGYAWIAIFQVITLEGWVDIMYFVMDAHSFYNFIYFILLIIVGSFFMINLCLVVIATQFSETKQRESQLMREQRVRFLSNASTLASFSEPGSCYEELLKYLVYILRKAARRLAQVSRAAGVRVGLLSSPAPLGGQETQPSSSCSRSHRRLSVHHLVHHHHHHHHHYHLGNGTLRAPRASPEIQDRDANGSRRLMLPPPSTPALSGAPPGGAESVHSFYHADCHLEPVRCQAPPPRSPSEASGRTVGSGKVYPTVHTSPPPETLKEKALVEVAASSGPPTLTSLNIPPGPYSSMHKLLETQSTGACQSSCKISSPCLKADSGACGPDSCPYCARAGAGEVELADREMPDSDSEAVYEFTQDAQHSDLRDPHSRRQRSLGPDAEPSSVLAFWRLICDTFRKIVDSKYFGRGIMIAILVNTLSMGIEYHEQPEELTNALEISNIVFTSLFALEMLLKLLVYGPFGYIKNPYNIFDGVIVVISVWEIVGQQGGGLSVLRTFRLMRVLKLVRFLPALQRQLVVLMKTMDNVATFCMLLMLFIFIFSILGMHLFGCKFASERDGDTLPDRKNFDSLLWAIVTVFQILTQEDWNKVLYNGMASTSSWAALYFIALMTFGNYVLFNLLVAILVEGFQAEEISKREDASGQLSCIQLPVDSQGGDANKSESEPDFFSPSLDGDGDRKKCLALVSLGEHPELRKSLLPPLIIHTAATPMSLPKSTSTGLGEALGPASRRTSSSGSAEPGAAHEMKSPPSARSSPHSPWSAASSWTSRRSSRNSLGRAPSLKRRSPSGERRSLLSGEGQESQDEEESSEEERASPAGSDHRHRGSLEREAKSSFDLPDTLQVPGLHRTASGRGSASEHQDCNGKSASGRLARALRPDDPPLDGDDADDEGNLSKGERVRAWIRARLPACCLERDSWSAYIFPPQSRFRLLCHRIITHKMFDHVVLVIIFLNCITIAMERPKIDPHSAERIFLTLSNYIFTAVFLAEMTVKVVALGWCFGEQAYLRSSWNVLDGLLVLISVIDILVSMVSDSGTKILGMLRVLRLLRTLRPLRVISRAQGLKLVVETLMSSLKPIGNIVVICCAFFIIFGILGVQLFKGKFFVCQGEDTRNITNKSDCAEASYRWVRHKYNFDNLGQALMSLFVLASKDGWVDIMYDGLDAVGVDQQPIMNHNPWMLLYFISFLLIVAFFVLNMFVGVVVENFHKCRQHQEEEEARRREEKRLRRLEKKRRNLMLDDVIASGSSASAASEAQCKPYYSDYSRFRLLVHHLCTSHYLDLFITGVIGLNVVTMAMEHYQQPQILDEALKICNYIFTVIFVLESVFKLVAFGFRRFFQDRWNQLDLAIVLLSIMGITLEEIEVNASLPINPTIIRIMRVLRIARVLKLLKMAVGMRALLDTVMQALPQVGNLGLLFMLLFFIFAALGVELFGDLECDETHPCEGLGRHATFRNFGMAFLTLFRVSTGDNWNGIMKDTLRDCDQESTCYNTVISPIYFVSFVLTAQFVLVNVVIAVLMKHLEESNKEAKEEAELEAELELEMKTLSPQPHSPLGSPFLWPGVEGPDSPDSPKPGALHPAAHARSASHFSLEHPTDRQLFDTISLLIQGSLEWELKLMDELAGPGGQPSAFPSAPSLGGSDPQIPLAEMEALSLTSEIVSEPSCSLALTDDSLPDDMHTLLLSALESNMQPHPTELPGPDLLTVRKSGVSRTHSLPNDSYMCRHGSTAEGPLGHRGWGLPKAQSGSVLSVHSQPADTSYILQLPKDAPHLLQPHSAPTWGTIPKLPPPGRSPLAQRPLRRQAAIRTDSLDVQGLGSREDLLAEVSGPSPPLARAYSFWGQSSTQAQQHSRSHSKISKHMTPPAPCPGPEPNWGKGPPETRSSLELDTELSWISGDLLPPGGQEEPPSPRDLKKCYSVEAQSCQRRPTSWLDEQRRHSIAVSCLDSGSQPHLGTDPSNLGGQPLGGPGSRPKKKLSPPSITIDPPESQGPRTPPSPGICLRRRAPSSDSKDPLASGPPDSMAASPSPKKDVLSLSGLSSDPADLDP
Outline: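 HEK293 cells stably expressing α1G (Cav3.1); whole-cell patch clamp. External solution in mM: 140 NaCl, 2 CaCl2, 10 Hepes, 10 glucose, pH 7.4.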

[3] = Inhibition of L-type calcium channel
[4] = biological target: Voltage-dependent N-type calcium channel subunit alpha-1B (Homo sapiens) (UniProt Q00975); test: Inhibition of N-type Alpha-1B channel expressed in HEK293 cells at 10 uM by whole-cell patch-clamp method; format: cell-based
Rattus norvegicus [5] = test: Analgesic activity against formalin-induced inflammatory pain in rat assessed as reduction of pain behavior time at 60 µg/ 10 ul, sc administered after 10 mins at 5 mins intervals (reference value: 47.05 +/- 8.53 seconds); format: functional
Rattus norvegicus [6] = test: Antinociceptive activity against von Frey hair mechanically stimulated neuropathic pain in rat assessed as withdrawal threshold at 60 mg/kg, ip administered 2 weeks after surgery; format: functional, organism-based; design: dose 60 mg/kg
Outline: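 Tail nerve injury rats (unilateral caudal trunk transection between S1 and S2 under enflurane) received a baseline test 2 weeks post-injury. They were then dosed at 60 mg/kg ip in methyl pyrrolidone/Tween 80/saline (1:1:8). Tail withdrawal to von Frey filaments was retested at 1, 3, 5 and 24 h. Versus baseline by one-way repeated-measures ANOVA with Bonferroni t-test.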

Rattus norvegicus [7] = test: Anti-cold allodynic activity in rat assessed as tail withdrawal latency at 60 mg/kg, ip measured within cut-off time of 15 seconds for up to 24 hrs; format: functional, organism-based; design: dose 60 mg/kg
Outline: (§1)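 At 2 weeks, after a baseline test, 60 mg/kg was given ip in methyl pyrrolidone/Tween 80/saline (1:1:8). Tail withdrawal latency to 4 °C (cold) or 40 °C (warm) water immersion was read at 1, 3, 5 and 24 h, with a 15 s cut-off. Versus baseline by repeated-measures ANOVA with Bonferroni t-test.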

Rattus norvegicus [8] = test: Anti-warm allodynic activity in rat assessed as tail withdrawal latency at 60 mg/kg, ip measured within cut-off time of 15 seconds for up to 24 hrs; format: functional, organism-based; design: dose 60 mg/kg; outline: as §1
Rattus norvegicus [9] = test: Analgesic activity against formalin-induced inflammatory pain in rat assessed as reduction of time spent on paw licking, shaking or biting at 60 ug, sc administered after 50 mins at 5 mins intervals; conditions: route subcutaneous
Rattus norvegicus [10] = test: Analgesic activity against formalin-induced inflammatory pain in rat assessed as reduction of time spent on paw licking, shaking, biting at 60 ug, sc administered after 50 mins at 5 mins intervals(reference value: 334.21 +/- 51.10 seconds); conditions: route subcutaneous
[11] = Inhibition of T-type Cav3 channel
Outline: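 Whole-cell patch clamp on HEK293 cells stably expressing Cav3.1 (α1G). External solution was 140 mM NaCl, 2 mM CaCl2, 10 mM Hepes and 10 mM glucose, pH 7.4. Currents were evoked every 15 s by a 50 ms depolarizing voltage step.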

[12] = biological target: T1, Voltage-dependent T-type calcium channel subunit alpha-1G; test: Inhibition of T-type Cav3.1 channel
[13] = biological target: Voltage-dependent T-type calcium channel subunit alpha-1H (Homo sapiens, UniProt O95180); test: Inhibition of T-type Cav3.2 channel
[14] = biological target: Voltage-dependent T-type calcium channel subunit alpha-1I (Homo sapiens, UniProt Q9P0X4); test: Inhibition of T-type Cav3.3 channel

| SMILES | inhibition [1] [%] | IC50 [2] [µM] | further results |
| --- | --- | --- | --- |
| CN(C)c1ccc(CNCCCC(=O)N2CCN(C(c3ccccc3)c3ccc(Cl)cc3)CC2)cc1 (stereo not drawn) | 10.8 | 2.32 |  |
| COc1ccc(CNCCCC(=O)N2CCN(C(c3ccccc3)c3ccc(Cl)cc3)CC2)cc1 (stereo not drawn) | 49.6 | 16.1 |  |
| COCC(=O)O[C@]1(CCN(C)CCCc2nc3ccccc3[nH]2)CCc2cc(F)ccc2[C@@H]1C(C)C [MIBEFRADIL] |  |  | IC50 [3]: 10 µM |
| CC(C)c1ccc(CNCCCC(=O)N2CCN(C(c3ccccc3)c3ccc(Cl)cc3)CC2)cc1 (stereo not drawn) | 80.2 | 0.28 | inhibition [4]: 80% |
| O=C(CCCNCc1ccccc1)N1CCN(C(c2ccccc2)c2ccc(Cl)cc2)CC1 (stereo not drawn) | 69.8 | 1.67 |  |
| O=C(CCCNCc1c(Cl)cccc1Cl)N1CCN(C(c2ccccc2)c2ccc(Cl)cc2)CC1 (stereo not drawn) | 78.4 | 1.02 |  |
| NCCCC(=O)N1CCN(C(c2ccccc2)c2ccc(Cl)cc2)CC1 (stereo not drawn) | 10 | 3.71 | Time (Rattus norvegicus [5]): 2.41 s; Activity (Rattus norvegicus [6]): Active; Activity (Rattus norvegicus [7]): Active; Activity (Rattus norvegicus [8]): Active; Time (Rattus norvegicus [9]): 62.57 s |
| O=C(CCCNCC1CCCCC1)N1CCN(C(c2ccccc2)c2ccc(Cl)cc2)CC1 (stereo not drawn) | 84.9 | 0.19 | inhibition [4]: 80%; Time (Rattus norvegicus [5]): 1.8 s; Activity (Rattus norvegicus [6]): inactive; Activity (Rattus norvegicus [7]): Active; Activity (Rattus norvegicus [8]): Active; Time (Rattus norvegicus [10]): 24.32 s |
| O=c1[nH]c2ccccc2n1C1CCN(CCCC(c2ccc(F)cc2)c2ccc(F)cc2)CC1 |  |  | INH [11]: 40 nM |
| NCC1(CC(=O)O)CCCCC1 |  |  | Activity (Rattus norvegicus [6]): Active; Activity (Rattus norvegicus [7]): Active; Activity (Rattus norvegicus [8]): Active |
| CCNCCCC(=O)N1CCN(C(c2ccccc2)c2ccc(Cl)cc2)CC1 (stereo not drawn) | 20 | 0.42 |  |
| O=C(CCCNCc1ccc([N+](=O)[O-])cc1)N1CCN(C(c2ccccc2)c2ccc(Cl)cc2)CC1 (stereo not drawn) | 88.8 | 0.6 | inhibition [4]: 80% |
| CC(C)CNCCCC(=O)N1CCN(C(c2ccccc2)c2ccc(Cl)cc2)CC1 (stereo not drawn) | 13.3 | 0.36 |  |
| CCC(CC)CNCCCC(=O)N1CCN(C(c2ccccc2)c2ccc(Cl)cc2)CC1 (stereo not drawn) | 16.8 | 1.54 |  |
| Fc1ccc(C(c2ccc(F)cc2)N2CCN(C/C=C/c3ccccc3)CC2)cc1 [FLUNARIZINE] |  |  | Kd [12]: 0.53 µM; Kd [13]: 3.6 µM; Kd [14]: 0.84 µM |
